Laboratory results taken from ChEMBL document CHEMBL3425409, “General role of the amino and methylsulfamoyl groups in selective cyclooxygenase(COX)-1 inhibition by 1,4-diaryl-1,2,3-triazoles and validation of a predictive pharmacometric PLS model” (Eur J Med Chem, 2015).
Active and inactive are the calls of the source. The calls are words filed in the database; no cut-off is given here.

How the values were obtained:
[1] = molecular target: T1, Prostaglandin G/H synthase 1 (Ovis aries) (UniProt P05979); assay: Inhibition of ovine COX-1 assessed as inhibition of PGH2 production using arachidonic acid as substrate at 50 uM by TMPD oxidation based colorimetric assay
T1 sequence (whole entry): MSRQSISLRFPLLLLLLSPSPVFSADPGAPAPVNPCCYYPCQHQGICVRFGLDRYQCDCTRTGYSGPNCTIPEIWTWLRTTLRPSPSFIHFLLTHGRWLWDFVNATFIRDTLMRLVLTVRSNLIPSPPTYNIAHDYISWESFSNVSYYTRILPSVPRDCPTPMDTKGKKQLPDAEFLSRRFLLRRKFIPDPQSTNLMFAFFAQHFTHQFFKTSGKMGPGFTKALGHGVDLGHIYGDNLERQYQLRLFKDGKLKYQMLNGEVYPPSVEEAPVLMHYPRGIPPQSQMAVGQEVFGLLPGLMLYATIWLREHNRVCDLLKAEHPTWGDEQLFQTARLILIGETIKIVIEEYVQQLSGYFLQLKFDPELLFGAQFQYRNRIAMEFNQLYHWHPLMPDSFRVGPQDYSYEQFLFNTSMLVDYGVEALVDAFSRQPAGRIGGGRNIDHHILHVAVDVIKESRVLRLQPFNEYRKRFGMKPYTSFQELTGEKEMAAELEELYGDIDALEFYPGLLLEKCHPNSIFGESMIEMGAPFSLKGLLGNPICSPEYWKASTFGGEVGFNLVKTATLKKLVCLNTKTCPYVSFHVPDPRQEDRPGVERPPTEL
How it was run: (§1)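 Ovine COX-1 and COX-2 tested with a commercial colorimetric COX inhibitor screening kit, run per the manufacturer's protocol. The kit reads the enzyme's peroxidase activity. Compounds screened as percent inhibition at a single 50 µM concentration.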

[2] = molecular target: T2, Prostaglandin G/H synthase 2 (Ovis aries) (UniProt P79208); assay: Inhibition of ovine COX-2 assessed as inhibition of PGH2 production using arachidonic acid as substrate at 50 uM by TMPD oxidation based colorimetric assay; how it was run: as §1
T2 sequence (whole entry): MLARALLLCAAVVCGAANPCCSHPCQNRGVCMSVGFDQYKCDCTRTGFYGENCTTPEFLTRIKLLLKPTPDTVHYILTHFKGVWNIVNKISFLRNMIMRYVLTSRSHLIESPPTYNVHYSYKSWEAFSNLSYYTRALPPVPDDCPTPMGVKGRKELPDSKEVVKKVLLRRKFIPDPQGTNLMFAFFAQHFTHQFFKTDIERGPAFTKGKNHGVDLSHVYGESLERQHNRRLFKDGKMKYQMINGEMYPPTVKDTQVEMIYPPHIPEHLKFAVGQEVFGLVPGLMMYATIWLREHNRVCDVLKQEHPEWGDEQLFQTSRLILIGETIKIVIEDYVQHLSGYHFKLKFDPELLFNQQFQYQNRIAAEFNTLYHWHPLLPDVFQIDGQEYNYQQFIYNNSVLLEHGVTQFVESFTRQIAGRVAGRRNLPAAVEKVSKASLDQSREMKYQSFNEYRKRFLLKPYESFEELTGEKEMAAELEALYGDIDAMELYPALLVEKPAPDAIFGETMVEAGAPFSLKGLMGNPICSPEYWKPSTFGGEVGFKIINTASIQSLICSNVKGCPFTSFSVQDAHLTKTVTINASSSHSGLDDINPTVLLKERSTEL

[3] = molecular target: T3, Prostaglandin G/H synthase 2 (Homo sapiens, UniProt P35354); assay: Inhibition of LPS-induced COX2 in human whole blood assessed as reduction in […] levels by radioimmunoassay
T3 sequence (P35354 whole entry): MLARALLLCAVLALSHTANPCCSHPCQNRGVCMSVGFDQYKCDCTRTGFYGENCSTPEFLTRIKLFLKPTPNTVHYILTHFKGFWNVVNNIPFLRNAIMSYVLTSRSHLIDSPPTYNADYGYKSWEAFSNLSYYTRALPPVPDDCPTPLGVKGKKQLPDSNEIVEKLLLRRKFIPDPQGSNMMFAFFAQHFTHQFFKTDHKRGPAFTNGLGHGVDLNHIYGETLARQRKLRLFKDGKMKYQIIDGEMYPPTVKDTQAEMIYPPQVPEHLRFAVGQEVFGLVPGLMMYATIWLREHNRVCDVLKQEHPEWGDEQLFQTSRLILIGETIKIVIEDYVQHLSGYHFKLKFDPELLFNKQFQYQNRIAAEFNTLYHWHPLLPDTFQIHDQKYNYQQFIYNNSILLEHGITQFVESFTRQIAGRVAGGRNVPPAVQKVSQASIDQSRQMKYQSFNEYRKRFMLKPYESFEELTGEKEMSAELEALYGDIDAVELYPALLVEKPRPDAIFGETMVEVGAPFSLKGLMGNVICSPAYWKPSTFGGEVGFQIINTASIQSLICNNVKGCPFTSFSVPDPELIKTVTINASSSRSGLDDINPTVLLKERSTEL

[4] = system: MCF7; assay: Antiproliferative activity against human MCF7 cells assessed as cell growth inhibition after 48 hrs by MTT assay; assay type: cell-based; conditions: mcf7, 48 h
How it was run: (§2)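 MTT read-out of growth after 48 h. After the drug incubation, MTT was added at 0.5 mg/mL for 3 h at 37 °C. Supernatant was removed, formazan dissolved in DMSO, and absorbance read.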

[5] = system: SK-OV-3; assay: Antiproliferative activity against human SKOV3 cells assessed as cell growth inhibition after 48 hrs by MTT assay; assay type: cell-based; conditions: sk-ov-3, 48 h; how it was run: as §2
[6] = molecular target: T4, Prostaglandin G/H synthase 2 (Ovis aries, UniProt P79208); assay: Inhibition of ovine COX-2 assessed as inhibition of PGH2 production using arachidonic acid as substrate by TMPD oxidation based colorimetric assay
T4 sequence (P79208 whole entry): T2 sequence (whole entry)

| Compound | inhibition [1] | inhibition [2] | also measured |
| --- | --- | --- | --- |
| Cc1c(-c2ccccc2)nnn1-c1ccc([N+](=O)[O-])cc1 | inactive | inactive |  |
| Cc1c(-c2ccccc2)nnn1-c1ccc(F)cc1 | inactive | inactive |  |
| Cc1onc(-c2ccc(Cl)o2)c1-c1ccccc1 | 89% |  | IC50 [3]: > 100000 nM |
| COc1ccc(-c2nnn(-c3ccc(OC)cc3)c2C)cc1 | 25% | inactive |  |
| Cc1c(-c2ccco2)nnn1-c1ccc([N+](=O)[O-])cc1 | inactive | 40% |  |
| COc1ccc(-c2nnn(-c3ccc(SC)cc3)c2C)cc1 | inactive | inactive |  |
| COC(=O)Cc1onc(-c2ccc(Cl)o2)c1-c1ccccc1 | 7% |  |  |
| Cc1c(-c2ccccc2)nnn1-c1ccc(O)cc1 | inactive | 26% |  |
| COc1ccc(-n2nnc(-c3ccc([N+](=O)[O-])cc3)c2C)cc1 | 20% | inactive |  |
| Cc1c(-c2ccccc2)nnn1-c1ccc(N)cc1 | 56% | inactive | Activity [4]: Non-toxic; Activity [5]: Non-toxic |
| COc1ccc(-n2nnc(-c3ccc(N)cc3)c2C)cc1 | 100% | inactive | Activity [4]: Non-toxic; Activity [5]: Non-toxic |
| COc1ccc(-n2nnc(-c3ccccc3)c2C)cc1 | 26% | 35% |  |
| CSc1ccc(-n2nnc(-c3ccccc3)c2C)cc1 | inactive | 14% |  |
| Cc1c(-c2ccccc2)nnn1-c1ccc(Cl)cc1 | inactive | inactive |  |
| COc1ccc(-n2nnc(-c3ccc(S(C)(=O)=O)cc3)c2C)cc1 | 20% | inactive |  |
| COc1ccc(-n2nc(C(F)(F)F)cc2-c2ccco2)cc1 |  | 28% |  |
| COc1ccc(-n2nnc(-c3ccco3)c2C)cc1 | inactive | inactive |  |
| Clc1ccc(-c2noc(CBr)c2-c2ccccc2)o1 | 37% |  |  |
| COc1ccc(-n2nnc(-c3ccc(SC)cc3)c2C)cc1 | inactive | inactive |  |
| COc1ccc(-c2noc(CC(=O)O)c2-c2ccc(OC)cc2)cc1 [MOFEZOLAC] |  |  | IC50 [6]: 440 nM |
| Cc1c(-c2ccccc2)nnn1-c1ccc(S(C)(=O)=O)cc1 | 21% | 20% |  |
| N#CCc1onc(-c2ccc(Cl)o2)c1-c1ccccc1 | 11% |  |  |
| COc1ccc(-n2nnc(-c3ccc(Cl)o3)c2C)cc1 | 45% | inactive |  |
| COc1ccc(-c2nnn(-c3ccc(S(C)(=O)=O)cc3)c2C)cc1 | 55% | inactive |  |
